Active and inactive are the calls of the source. No rule for the calls is given here.
How the values were obtained:
[1] = tested on: Bovine viral diarrhea virus 1; test: Antiviral activity against BVDV infected in MDBK cells assessed as protection against virus-induced cytopathogenicity after 4 days by MTT assay; assay type: functional, organism-based; settings: Bovine viral diarrhea virus isolates and strains, 96 h
How it was run: (§1)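 MDBK (BVDV) or BHK-21 (YFV) cells were seeded at 3 × 10^4 or 5 × 10^4 cells/well respectively and grown overnight to confluent monolayers at 37 °C in 5% CO2. Monolayers were infected at m.o.i. 0.01 in serum-free medium. After 1 h, MEM Earle's with 1% FCS was added, with or without serial compound dilutions. After 3–4 days at 37 °C, viability was read by MTT. EC50 was taken as 50% protection from virus-induced cytopathogenicity.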

[2] = Cytotoxicity against mock-infected BHK cells assessed as reduction in cell viability after 96 hrs by MTT assay; assay type: cell-based, Mesocricetus auratus; settings: hamster
How it was run: (§2)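 Cytotoxicity run in parallel with the antiviral assays. MDBK seeded at 6 × 10^5 and BHK at 1 × 10^6 cells/mL in maintenance medium with or without serial compound dilutions. Incubated 48–96 h at 37 °C, 5% CO2, then viability read by MTT. CC50 is the concentration reducing mock-infected cell viability by 50%.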

[3] = tested on: Human immunodeficiency virus 1; test: Antiviral activity against HIV1 infected in MT4 cells assessed as virus-induced cytopathogenicity after 4 days; assay type: functional, organism-based
[4] = tested on: Yellow fever virus; test: Antiviral activity against YFV infected in BHK21 cells assessed as protection against virus-induced cytopathogenicity after 4 days by MTT assay; assay type: functional, organism-based; settings: BHK-21, 96 h; how it was run: as §1
[5] = Cytotoxicity against mock-infected african green monkey Vero76 cells assessed as reduction in cell viability after 96 hrs by MTT assay; assay type: cell-based, Vero; settings: chlorocebus sabaeus
[6] = Cytotoxicity against mock-infected human MT4 cells assessed as reduction in cell viability after 96 hrs by MTT assay; assay type: cell-based
How it was run: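 Exponentially growing MT-4 cells seeded at 1 × 10^5 cells/mL in RPMI-1640 with 10% FCS, penicillin and streptomycin, with or without serial compound dilutions. Incubated at 37 °C, 5% CO2; viability read by MTT after 96 h. CC50 is the concentration reducing mock-infected cell viability by 50%.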

[7] = tested on: Coxsackievirus B2; test: Antiviral activity against CVB2 infected in Vero76 cells assessed as reduction in virus plaque formation after 4 days by MTT assay; assay type: functional, organism-based; settings: Enterovirus B, Vero 76, 96 h
[8] = tested on: Respiratory syncytial virus; test: Antiviral activity against RSV infected in Vero76 cells assessed as reduction in virus plaque formation after 4 days by MTT assay; assay type: functional, organism-based; settings: human respiratory syncytial virus, Vero 76, 96 h
[9] = tested on: Poliovirus 1; test: Antiviral activity against Sb1 virus infected in Vero76 cells assessed as reduction in virus plaque formation after 4 days by MTT assay; assay type: functional, organism-based; settings: Enterovirus C, Sabin, Vero 76, 96 h
[10] = Cytotoxicity against mock-infected MDBK cells assessed as reduction in cell viability after 96 hrs by MTT assay; assay type: cell-based, Bos taurus; settings: cattle; how it was run: as §2
[11] = tested on: Vesicular stomatitis virus; test: Antiviral activity against VSV infected in Vero76 cells assessed as reduction in virus plaque formation after 4 days by MTT assay; assay type: functional, organism-based; settings: Vero 76
[12] = tested on: Vaccinia virus; test: Antiviral activity against VV infected in Vero76 cells assessed as reduction in virus plaque formation after 4 days by MTT assay; assay type: functional, organism-based; settings: Orthopoxvirus vaccinia; Vero 76

Row | SMILES | EC50 [1] [µM] | CC50 at 96 h [2] [µM] | Activity [3] | EC50 [4] [µM] | CC50 at 96 h [5] [µM] | CC50 at 96 h [6] [µM] | EC50 [7] [µM] | EC50 [8] [µM] | EC50 [9] [µM] | CC50 at 96 h [10] [µM] | Activity [11] | Activity [12]
1 | CCOC(=O)c1ccc(/N=N/C=C/N2CCCC2)cc1 | > 100 | > 100 | inactive | > 100 | > 100 | 26 | 50 | > 100 | > 100 | 100 | inactive | inactive
2 | CN1CCC/C1=C\N=N\c1ccc(Cl)cc1 | 21 | 55 | inactive | > 55 | 92 | > 100 | 24 | 20 | > 92 | 85 | inactive | inactive
3 | Clc1cccc(N2CCN(/C=C/N=N/c3ccccc3)CC2)c1 | > 7 | 47 | inactive | 10 | 11 | 19 | > 11 | 5 | > 11 | 7 | inactive | inactive
4 | Fc1ccc(/N=N\C2=C3CCCCN3CCC2)cc1C(F)(F)F | > 100 | 60 | inactive | > 60 | > 100 | 3 | 45 | > 100 | > 100 | > 100 | inactive | inactive
5 | O=[N+]([O-])c1cc(/N=N\C2=C3CCCCN3CCC2)ccc1Cl | 18 | 10 | inactive | > 10 | 100 | 33 | 51 | 75 | > 100 | 18 | inactive | inactive
6 | CN1C=C(/N=N/c2cccc([N+](=O)[O-])c2)CCC1 | 0.8 | 95 | inactive | > 95 | > 100 | > 100 | > 100 | > 100 | > 100 | > 100 | inactive | inactive
7 | Clc1ccc(/N=N/C=C/N2CCCC2)cc1 | > 30 | > 100 | inactive | 46 | 22 | 61 | 4 | > 22 | > 22 | 30 | inactive | inactive
8 | CN1C=C(/N=N/c2ccc(Cl)c(Cl)c2)CCC1 | 7 | 38 | inactive | > 38 | > 100 | 43 | 14 | > 100 | > 100 | 73 | inactive | inactive
9 | Brc1ccc(/N=N\C2=C3CCCCN3CCC2)cc1 | > 59 | 62 | inactive | ≥ 62 | 92 | 27 | 10 | > 92 | > 92 | 59 | inactive | inactive
